pIC50: −log10 of the molar value. Converted amounts (≈) assume the structure as drawn.
Assays:
[1] = Inhibition of Staphylococcus aureus thymidylate kinase assessed as effect on conversion of dTDP to dTMP by luciferin/luciferase reporter gene based assay
[2] = Inhibition of Streptococcus pneumoniae thymidylate kinase assessed as effect on conversion of dTDP to dTMP by luciferin/luciferase reporter gene based assay
Streptococcus pneumoniae = assay: Antimicrobial activity against Streptococcus pneumoniae by broth microdilution method; type: functional
Procedure, shortened: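 Test organisms were strains from the AstraZeneca collection.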

Staphylococcus aureus [3] = assay: Antimicrobial activity against methicillin and quinolone-resistant Staphylococcus aureus by broth microdilution method; type: functional
Procedure, shortened: (§1)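 MICs were determined against bacterial strains from the AstraZeneca collection. For S. aureus, MSQS means methicillin- and quinolone-sensitive, and MRQR means methicillin- and quinolone-resistant.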

Staphylococcus aureus [4] = assay: Antimicrobial activity against methicillin and quinolone-sensitive Staphylococcus aureus by broth microdilution method; type: functional; procedure, shortened: as §1
[5] = Partition coefficient, log D of the compound at pH 7.4 by shake flask method; details: octanol/water
Candida albicans = assay: Toxicity against Candida albicans; type: organism-based
Thymidylate kinase = molecular target: T1, Thymidylate kinase (Homo sapiens, UniProt P23919); assay: Inhibition of human thymidylate kinase assessed as effect on ATP production by Escherichia coli DdlA and Malachite green reagent based assay
T1 sequence (P23919 whole entry): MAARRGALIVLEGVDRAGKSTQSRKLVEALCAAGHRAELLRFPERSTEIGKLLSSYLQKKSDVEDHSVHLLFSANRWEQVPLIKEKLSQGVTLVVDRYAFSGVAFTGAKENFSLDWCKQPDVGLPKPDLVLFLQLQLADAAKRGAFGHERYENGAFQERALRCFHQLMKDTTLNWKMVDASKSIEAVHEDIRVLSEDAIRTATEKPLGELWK

[6] = Toxicity against human A549 cells; type: cell-based; details: read-out: MIC
Staphylococcus aureus [7] = assay: Antimicrobial activity against Staphylococcus aureus infected in mouse thigh infection model assessed as compound dose causing microbial infection stasis administered as single dose; type: functional, Thigh muscle

Compound	pIC50 [1]	pIC50 [2]	MIC (Streptococcus pneumoniae)	MIC (Staphylococcus aureus [3])	MIC (Staphylococcus aureus [4])	also measured
Cc1cn([C@H]2CCCN(Cc3cccc(Oc4cccc(F)c4)c3)C2)c(=O)[nH]c1=O	5.49	6.40	–	–	–	–
Cc1cn([C@H]2CCCN(Cc3cccc(Oc4cccc(Cl)c4)c3)C2)c(=O)[nH]c1=O	5.92	6.82	–	–	–	–
Cc1cn([C@H]2CCCN(Cc3cccc(Oc4cccc(Br)c4)c3)C2)c(=O)[nH]c1=O	6.22	7.00	–	–	–	–
Cc1cn([C@H]2CCCN(Cc3cccc(Oc4cc(F)cc(Cl)c4)c3)C2)c(=O)[nH]c1=O	5.68	7.00	–	–	–	–
Cc1cn([C@H]2CCCN(Cc3cccc(Oc4cc(Cl)cc(Cl)c4)c3)C2)c(=O)[nH]c1=O	5.82	6.40	–	–	–	–
Cc1cn([C@H]2CCCN(Cc3cccc(Oc4ccc(Cl)cc4)c3)C2)c(=O)[nH]c1=O	5.07	6.40	–	–	–	–
Cc1cn([C@@H]2CCCN(Cc3cccc(Oc4ccc(Cl)cc4)c3)C2)c(=O)[nH]c1=O	< 3.70	5.29	–	–	–	–
Cc1cn([C@H]2CCCN(Cc3cccc(Oc4ccc(Cl)c(Cl)c4)c3)C2)c(=O)[nH]c1=O	5.59	6.40	–	–	–	–
Cc1cn([C@@H]2CCCN(Cc3cccc(Oc4ccc(Cl)c(Cl)c4)c3)C2)c(=O)[nH]c1=O	< 3.70	4.74	–	–	–	–
Cc1cn([C@H]2CCCN(Cc3ccc(C(=O)O)c(Oc4cccc(Cl)c4)c3)C2)c(=O)[nH]c1=O	7.14	8.72	1 mg/L (≈ 2.13 µM)	32 mg/L (≈ 68.1 µM)	32 mg/L (≈ 68.1 µM)	–
Cc1cn([C@H]2CCCN(Cc3ccc(C(=O)O)c(Oc4cccc(Br)c4)c3)C2)c(=O)[nH]c1=O	7.57	9.00	1 mg/L (≈ 1.94 µM)	32 mg/L (≈ 62.2 µM)	16 mg/L (≈ 31.1 µM)	logD [5]: -0.51
Cc1cccc(Oc2cc(CN3CCC[C@H](n4cc(C)c(=O)[nH]c4=O)C3)ccc2C(=O)O)c1	6.94	8.10	4 mg/L (≈ 8.9 µM)	128 mg/L (≈ 285 µM)	64 mg/L (≈ 142 µM)	–
Cc1cn([C@H]2CCCN(Cc3ccc(C(=O)O)c(Oc4cccc(F)c4)c3)C2)c(=O)[nH]c1=O	6.47	7.55	32 mg/L (≈ 70.6 µM)	128 mg/L (≈ 282 µM)	128 mg/L (≈ 282 µM)	logD [5]: -1
Cc1cn([C@H]2CCCN(Cc3ccc(C(=O)O)c(Oc4cccc(C(F)(F)F)c4)c3)C2)c(=O)[nH]c1=O	–	8.00	4 mg/L (≈ 7.94 µM)	64 mg/L (≈ 127 µM)	64 mg/L (≈ 127 µM)	MIC (Candida albicans): > 64 mg/L; pIC50 (Thymidylate kinase): < 3.70; logD [5]: -0.38; MCC [6]: > 64 µg/mL
CC[C@H](c1ccc(C(=O)O)c(Oc2cccc(Cl)c2)c1)N1CCC[C@H](n2cc(C)c(=O)[nH]c2=O)C1 (racemic)	7.86	9.22	0.1 mg/L (≈ 0.201 µM)	2 mg/L (≈ 4.02 µM)	2 mg/L (≈ 4.02 µM)	logD [5]: 0.2
Cc1cn(C2CCCN(Cc3cccc(Oc4cccc(C(F)(F)F)c4)c3)C2)c(=O)[nH]c1=O (racemic)	–	4.82	–	–	–	–
Cc1ccc(Oc2cccc(CN3CCCC(n4cc(C)c(=O)[nH]c4=O)C3)c2)cc1 (racemic)	4.23	5.22	–	–	–	–
Cc1cn(C2CCCN(Cc3cccc(Oc4ccc(Cl)cc4)c3)C2)c(=O)[nH]c1=O (racemic)	4.46	5.89	–	–	–	–
COc1ccc(Oc2cccc(CN3CCCC(n4cc(C)c(=O)[nH]c4=O)C3)c2)cc1 (racemic)	3.84	5.05	–	–	–	–
C[C@H]1COc2c(N3CCN(C)CC3)c(F)cc3c(=O)c(C(=O)O)cn1c23.C[C@H]1COc2c(N3CCN(C)CC3)c(F)cc3c(=O)c(C(=O)O)cn1c23.O [LEVOFLOXACIN]	–	–	–	–	–	Activity (Staphylococcus aureus [7]): 40 mg/kg

Source: ChEMBL document CHEMBL2177095, “Discovery of selective and potent inhibitors of gram-positive bacterial thymidylate kinase (TMK)” (J Med Chem, 2012)
